The list is not random: actives were taken first. Their share in the collection is about 2.6%.
FN deposition inh: fibronectin deposition inhibition. AH1F fibroblasts, Alexa488-fibronectin deposition fluorescence, overnight. inhibition, % at 12.6 µM. actives 0.086% (n = 350,000);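 active = mean inhibition across replicates of 30% or more, regardless of how many single replicates reach that level; inconclusive = mean under 30% yet at least half of replicates reach 30%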;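 note: positive control wells lacked labelled fibronectin entirely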
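Material: AH1F fibroblasts assembling fluorescent fibronectin matrix; amount: 10000 AH1F cells/well; medium: DMEM, 2% serum; reagent: Alexa488-fibronectin, 24 nM final in well; dosing: single compound dose, delivered by pin transfer; incubation: 1 h adhesion, overnight exposure; detection: fluorescence after three HBSS washes, excitation 485 nm, emission 525 nm; measure: fibronectin deposition inhibition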
S100A4 inh HTS: inhibitors of human S100A4 binding to myosin IIA peptide; S100A4/TAMRA-MyoIIA peptide fluorescence polarization; AID 652163; inhibition, % at 10.7 µM; actives 0.14% (n = 360,000);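 active = mean inhibition of at least 70% across replicates, with every replicate also reaching that level; inconclusive = mean inhibition reaches 70% but some replicates fall short; inactive = mean inhibition below 70%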
Target sequence (P26447 whole entry, looked up): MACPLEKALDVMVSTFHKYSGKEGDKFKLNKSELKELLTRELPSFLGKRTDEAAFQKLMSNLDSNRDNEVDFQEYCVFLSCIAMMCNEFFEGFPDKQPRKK
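Compound dosing: one dose per compound; test system: human S100A4 monomer with TAMRA-labelled myosin IIA peptide; probe or stimulus: TAMRA-labelled myosin IIA heavy-chain peptide probe, 5 nM; medium: HEPES buffer with Ca2+, pH 7.2; schedule: 5 min incubation before reading; benchmarks: neutral control DMSO, positive control TFP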
miR-122 sensor: miR-122 inhibition in Huh7 cells | actives 0.3% (n = 340,000) | activation (reporter increase), % at 12.5 µM | Huh7 miR-122 Renilla luciferase sensor, 48 h; neutral wells = 0, positive control = 100;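 active = mean replicate activation score at least 90 and every replicate individually at or above 90; inconclusive = only one of the two criteria met; inactive = neither criterion met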;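 note: higher luciferase means less miR-122 activity so hits act as miR-122 inhibitors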
Vif inh: blocks HIV Vif function; HEK293T cells, Vif self-association by quenched fluorescence, imaging, 24 h; inhibition, % at 7.49 µM; actives 0.35% (n = 340,000); in the data active = inhibition above about 50%, passing the limit was not always enough; inconclusive = no clear call, values can overlap the other calls; inactive = below about 31%
Ecoli rRNA inh: inhibitors of bacterial rRNA selective over humanized ribosomes | AID 720706 | E. coli WT GFP vs humanized-ribosome RFP mutants, fluorescence, 24 h; active compounds read low; DMSO median 0, no signal -100 | actives 1.6% (n = 350,000) | GFP signal change (wild-type ribosome), % (test concentration not listed);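 active = significant combined selectivity score with lowered wild-type GFP, culture density cut under 30%, mutant RFP and density less affected; inactive = any of these conditions unmet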
HIV Env fusion: inhibitors of HIV Env-mediated cell fusion; HeLa-JRFL Env/CEM21 cell fusion, luciferase; inhibition, % at 12.3 µM; actives 1.1% (n = 360,000);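 active = mean replicate inhibition score of at least 50 and every replicate individually at or above 50; inconclusive = only one of the two criteria met; inactive = mean below 50 and not all replicates reaching 50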;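 note: 0% = plate neutral controls and 100% = maraviroc near 300 nM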
AID977621: growth inhibition of wild-type GFP E. coli, dose response, H69 mutant RFP, cherry-pick; shares compounds with Ecoli rRNA inh; E. coli wild-type GFP strain growth, fluorescence, 24 h; activity change, negative = inhibition at 50 µM; 1,900 tested, under 10 active; AID 977621;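 active = Wild-type ribosome reporter drop at least double the humanized mutant ribosome reporter drop, growth loss under a set limit; inconclusive = no clear call, values can overlap the other calls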;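 note: wild-type GFP and H69 mutant RFP strains grown together 50/50 in each well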
AID977628: growth of wild-type and h24-humanized E. coli strains – h24 mutant RFP vs wild-type GFP, cherry-pick, dose response | 1,900 tested, under 10 active | activity change, negative = inhibition at 50 µM | E. coli WT GFP strain growth, fluorescence, 24 h | shares compounds with Ecoli rRNA inh;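 active = compound lowering the normal-ribosome reporter at least twice as much as the humanized-ribosome reporter, growth loss under a set limit; inconclusive = no clear call, values can overlap the other calls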;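 note: wild-type GFP and h24 humanized RFP strains co-cultured 1 to 1 per well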
* marks the source's active call; other numbers are inactive results; u = inconclusive; x = no result shown; [ ] = dose if it differs, or a comment.

SMILES	FN deposition inh	S100A4 inh HTS	miR-122 sensor	Vif inh	Ecoli rRNA inh	HIV Env fusion	AID977621	AID977628
C[C@H]1CN([C@@H](C)CO)C(=O)c2cc(-c3ccncc3)cnc2O[C@@H]1CN(C)Cc1ccc(Oc2ccccc2)cc1	11.6	0.8	-6.1[16.7 µM]	x	-11.1	-13.9[16.7 µM]	x	x
C[C@@H]1CCCCO[C@H](CN(C)C(=O)C2CCCCC2)[C@H](C)CN([C@@H](C)CO)C(=O)c2cc(NS(=O)(=O)c3ccc(F)cc3)ccc2O1	-6.1	21.9	-6.6[16.7 µM]	x	-7.4	-2.4[16.7 µM]	x	x
Cc1ccc(S(=O)(=O)NCc2c(-c3ccccc3)noc2C)cc1	0.6	-1.2	x	18.3	-23.2*	29.6	-8.59	-18
O=C(Nc1cccc2c1CCCC2)c1ccco1	x	-5.6	8.7	-1.5	-21.0*	x	-9.16	-11.3
COc1ccc(OC)c(NC(=O)COC(=O)CCNc2ccccc2OC)c1	2.9	-12.6	-5.0	3.4	-20.5*	6.5	5.86	-1.82
COc1ccccc1NC(=O)COC(=O)Cc1c[nH]c2ccccc12	5.0	-8.2	x	-5.6	-17.2*	10.9	4.39	-4.53
O=C(CC1SC(=O)N(Cc2ccccc2Cl)C1=O)Nc1nccs1 (stereo not given)	1.0	-2.6	-6.1	-0.5	-21.7*	12.8	-5.78	-9.6
O=C(C[C@@H]1CC[C@H](NC(=O)Nc2cc(F)ccc2F)[C@H](CO)O1)Nc1ccccc1	x	6.5	x	x	-2.6	-6.9[16.7 µM]	x	x
Fc1ccccc1C1CCN(Cc2nc(CC3CC3)no2)C1 (stereo not given)	-2.7	-4.2	x	-2.6	-18.3*	-14.9	-2.55	-5.49
COc1ccc(OC)c(NC(=O)COc2ccc(S(=O)(=O)NC(C)C)cc2)c1	x	4.2	-3.9	-4.4	-22.6*	x	-11.3	-11.6
CCCN1C[C@H](C)[C@@H](OC)CN(C)C(=O)c2cc(NC(=O)c3ccccc3)ccc2OC[C@@H]1C	14.3	2.1	x	x	-1.0	10.3[16.7 µM]	x	x
CCN(Cc1ccccc1)C(=O)COC(=O)c1cc(Cl)nc(Cl)c1	x	-23.4	x	-7.5	-35.4*	-17.0	-18.3	-4.38
CC(=O)CSc1ccc(-c2nc3ccccc3[nH]2)cn1	-8.6	0.4	x	-3.2	-23.7*	-34.8	2.76	-1.67
NC(=O)c1sc2nc3c(c(-c4cccnc4)c2c1N)CCC3	x	x	-5.3	-9.1	x	x	x	x
C[C@H]1CN([C@@H](C)CO)C(=O)c2cc(Br)cnc2O[C@@H]1CN(C)Cc1ccccn1	x	2.0	-3.4[16.7 µM]	x	-0.8	-15.6[16.7 µM]	x	x
CCCn1c(C(C)Nc2nc(-c3ccc(C)cc3)cs2)nc2ccccc21 (stereo not given)	-10.8	-15.8	-1.4	-6.0	-15.5*	x	-14	-1.63
CCN(CC)S(=O)(=O)c1cc(NC(=O)C(C)N2CCN(Cc3ccc4c(c3)OCO4)CC2)ccc1C (stereo not given)	-0.1	-6.6	-17.1	-4.8	-20.6*	x	u	x
C[C@H](CO)N1C[C@H](C)[C@@H](CN(C)S(C)(=O)=O)Oc2ccc(NS(=O)(=O)c3ccc(Cl)cc3)cc2CC1=O	x	-2.7	1.6[16.7 µM]	x	0.5	-16.3[16.7 µM]	x	x
CSc1ccccc1NC(=O)CN(c1cccc(C)c1)S(C)(=O)=O	x	-1.3	-3.3	x	-20.2*	x	-13.5	x
COc1ccc(/C=C/c2nc3ccccc3n2Cc2ccccc2OC)cc1	-15.9	-13.0	x	-10.0	-25.7*	-223.0	-11.5	-13.7
C[C@H](CO)N1C[C@H](C)[C@@H](CN(C)Cc2ccc(Oc3ccccc3)cc2)Oc2ccc(NS(=O)(=O)c3ccc(Cl)cc3)cc2CC1=O	16.8	-42.2	1.1[16.7 µM]	x	-0.8	12.2[16.7 µM]	x	x
CCN(CC)CC(=O)Nc1sc2c(c1C(=O)c1ccccc1OC)CCC2	3.4	2.4	x	-2.6	-21.8*	8.5	2.96	-9.9
COc1ccc(C#Cc2cnc3c(c2)C(=O)N([C@H](C)CO)C[C@@H](C)[C@@H](CN(C)C(C)=O)O3)cc1	-3.7	-4.1	2.9[16.7 µM]	x	-0.4	8.4[16.7 µM]	x	x
CC(=O)c1ccc(-c2cccc([C@H]3[C@@H]4C=CC[C@@H](C)[C@@H]4C(=O)N3Cc3ccccc3)c2)cc1	x	1.6	-6.9	x	-18.6*	30.5	-0.09	-8.41
CCOC(=O)C1(Cc2cccc(F)c2)CCN(C(=O)C2CCOCC2)CC1	x	-3.7	-3.2	25.2	5.5	7.6	x	x
SMILES	FN deposition inh	S100A4 inh HTS	miR-122 sensor	Vif inh	Ecoli rRNA inh	HIV Env fusion	AID977621	AID977628
O=C(O)c1cc(-c2ccc(-c3ccc(F)cc3)o2)nc2ccccc12	-6.5	0.7	1.2	-11.8	-38.0*	-42.0	-12.7	x
COc1cc(C(=O)NC2CCCc3c2cnn3-c2ccccc2F)cc(OC)c1OC (stereo not given)	3.9	-2.4	-2.2	-11.5	-3.6	4.3	x	x
C[C@H](CO)N1C[C@H](C)[C@H](CN(C)S(C)(=O)=O)Oc2c(NS(=O)(=O)c3cn(C)cn3)cccc2C1=O	x	9.7	-2.7[16.7 µM]	x	2.8	x	x	x
CC1=C(C(=O)NC(C)c2ccccc2)C2(CCC(C)CC2)OC1=O (stereo not given)	3.7	-0.9	7.1	1.6	-0.6	5.7	x	x
O=C(Cc1ccc(Br)cc1)Nc1cccc(-c2cn3c(n2)SCC3)c1	2.4	-0.9	x	-14.0	-21.4*	11.4	-10.6	-11.9
CCc1cc2c(nc1CC)CCCN2Cc1ccc(Br)cc1	-3.2	-12.4	x	x	-25.6*	16.7	-3.32	x
COc1ccc(-c2cc3cc(C(=O)O)ccn3c2C(=O)c2ccccc2)cc1	-2.4	-1.9	-2.7	-9.9	-44.0	13.5	x	x
Cc1nc(Nc2ccccc2)sc1C(=O)Nc1ccccc1	2.8	-3.0	x	-0.5	-22.4*	-37.5	u	u
C[C@@H]1CN([C@@H](C)CO)C(=O)c2cc(NC(=O)C3CCCCC3)ccc2O[C@@H](C)CCCCO[C@@H]1CN(C)C(=O)c1ccccc1	x	1.1	2.4[16.7 µM]	x	0.0	-3.5[16.7 µM]	x	x
O=C1c2ccccc2C(c2nnnn2C2CCCCC2)N1CCc1ccc(O)cc1 (stereo not given)	1.5	-3.3	x	x	-17.9*	-15.1	7.86	-5.46
COc1cc(C2CC(=O)Oc3cc(C)cc(C)c32)cc(OC)c1OC (stereo not given)	0.3	-4.7	-1.6	-0.3	-21.6*	17.8	x	-11.5
O=C1c2ccccc2C(c2nnnn2Cc2ccccc2)N1CCOc1ccccc1 (stereo not given)	-3.3	0.3	x	x	-17.4	-3.6	x	x
Nc1c(Cl)cc(C2=NCCn3nc4ccccc4c32)cc1Cl	1.3	-1.0	x	x	-19.9*	0.3	-11.2	x
O=C(c1csc(Nc2ccccc2Cl)n1)N1CCCC1	x	x	-5.5	15.3	x	-85.6	x	x
COc1ccc(NC(=O)Nc2cccc3c2O[C@H](CN(C)S(=O)(=O)c2ccc(Cl)cc2)[C@H](C)CN([C@H](C)CO)C3=O)cc1	x	3.8	-3.3[16.7 µM]	x	-18.2	2.4[16.7 µM]	-15.4	u
COc1ccc([C@H]2C[C@H](O)C[C@@H](CCn3cc(-c4ccccc4)nn3)O2)cc1	6.7	-3.6	x	x	-22.1*	19.0	x	-6.95
N#Cc1ccsc1NC(=O)CSc1nnc(NC2CC2)s1	0.7	2.6	-0.1	-4.7	-11.7*	-57.4	-13.2	-8.72
